Assay [1] can be described thus: Inhibition of bovine brain tubulin polymerization for 20 mins. Set-up: species or system Bos taurus. The gist of the method:
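Bovine brain tubulin (10 µM) preincubated with varying compound concentrations in glutamate buffer at 30 °C, then cooled to 0 °C. GTP added and mixtures warmed to 30 °C in cuvettes while assembly was followed by turbidity. IC50 is the concentration that halves the extent of assembly after 20 min.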

Assay [2] deals with MOLT-4. The experiment in a line: Antiproliferative activity against human MOLT4 cells after 2 days. The settings on record: MOLT-4, 48 h. It counts as functional, cell-based. The essentials: (§1)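 Cells suspended at 300,000–500,000 cells/mL of culture medium and mixed 1:1 with dilutions of compound. Incubated 2 days at 37 °C, then cell number counted with a Coulter counter. IC50 is the concentration giving 50% inhibition of proliferation. Values are means from dose–response curves of at least three independent experiments.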

The subject of assay [3] is L1210. The experiment in a line: Antiproliferative activity against mouse L1210 cells after 2 days. The assay is classed as functional, cell-based. Particulars: L1210, 48 h. The gist of the method: as §1
In assay [4] the test system is CCRF-CEM. The experiment in a line: Antiproliferative activity against human CEM cells after 2 days. Particulars: 48 h. The assay is classed as functional, cell-based. The gist of the method:
as §1

The test system of assay [5] is K562. The experiment in a line: Cell cycle arrest in human K562 cells assessed as accumulation at G2/M phase at 4.0 uM after 24 hrs by flow cytometry. It counts as functional. On the technique in general: In flow cytometry, cells or beads pass a laser one at a time.
Assay [6] relates to HeLa. Nature of the assay: Antiproliferative activity against human HeLa cells after 2 days. It counts as functional, cell-based. Particulars: 48 h. The essentials: as §1
The species named for assay [7] is Bos taurus. The experiment in a line: Displacement of [3H]colchicine from bovine brain tubulin at 1 uM. The gist of the method: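 Bovine brain tubulin (1 µM) incubated with compound at 1 µM and [³H]colchicine at 5 µM. Result is reported as percent inhibition of colchicine binding.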
A general note: Displacement assays read how much labelled ligand stays bound in the presence of the test substance.

Assay [8] relates to FM3A. Nature of the assay: Antiproliferative activity against mouse FM3A cells after 2 days. The assay is classed as functional, cell-based. Particulars: 48 h. The essentials:
as §1

Assay [9] has as its system K562. The experiment in a line: Cell cycle arrest in human K562 cells assessed as accumulation at G0/G1 phase at 4.0 uM after 24 hrs by flow cytometry. The assay is classed as functional.
For assay [10], the system named is K562. Nature of the assay: Cell cycle arrest in human K562 cells assessed as accumulation at S phase at 4.0 uM after 24 hrs by flow cytometry. The assay is classed as functional.

The IC50 is the concentration at which inhibition is half-maximal. For orientation: inhibition means the change of the read-out against control, counted positive when it falls. Low values mean a weak effect, high ones a strong effect. As for `COc1cc(C(=O)c2ccc(-c3ccccc3C)s2)cc(OC)c1OC`, the IC50 in [1] was 1.7 µM; in [2], 0.6 µM; in [3], 2.2 µM; in assay [4], 1.2 µM; in assay [6], 1.6 µM; in assay [8], 2.1 µM. The values for the Activity in [5], in [9] and in assay [10] were 85%, 15% and 23%, respectively. The compound further came in with an inhibition in [7] of 49%.
